From ChEMBL document CHEMBL1135739, “Radiolabeled amino acids for tumor imaging with PET: radiosynthesis and biological evaluation of 2-amino-3-[18F]fluoro-2-methylpropanoic acid and 3-[18F]fluoro-2-methyl-2-(methylamino)propanoic acid” (J Med Chem, 2002)

Tests used:
[1] = species: Rattus norvegicus; assay: Radioactivity distribution in pancreas of normal fischer rat after injection of [18F]fluoro-2-methylpropanoic acid after 120 min.; type: ADME, organism-based; details: in vivo, 2 h
Outline: (§1)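 Male Fischer 344 rats (200–250 g), fed ad libitum, anesthetized with intramuscular ketamine:xylazine (1:1, 0.1 mL/100 g). About 85 μCi tracer in 0.3 mL sterile water was given by tail-vein catheter. Groups of four were killed at 5, 30, 60 or 120 min. Tissues were weighed and gamma-counted against dose standards, decay-corrected, and expressed as %ID/g (mean ± standard error).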

[2] = species: Rattus norvegicus; assay: Radioactivity distribution in brain of normal fischer rat after injection of [18F]fluoro-2-methylpropanoic acid after 5 min.; type: ADME, organism-based; details: in vivo
Outline: (§2)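 Normal male Fischer 344 rats (200–250 g), anesthetized with i.m. ketamine:xylazine (1:1), got ~85 μCi of tracer in 0.3 mL sterile water i.v. via tail-vein catheter. Groups of four were killed at 5, 30, 60 or 120 min. Tissues were weighed and gamma-counted against dose standards, and counts were decay-corrected to %ID/g. Results are mean ± standard error (n = 4), compared by one-way ANOVA.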

[3] = species: Rattus norvegicus; assay: Radioactivity distribution in brain of normal fischer rat after injection of [18F]fluoro-2-methylpropanoic acid after 120 min.; type: ADME, organism-based; details: in vivo, 2 h; outline: as §2
[4] = species: Rattus norvegicus; assay: Radioactivity distribution in heart of normal fischer rat after injection of [18F]fluoro-2-methylpropanoic acid after 120 min.; type: ADME, organism-based; details: in vivo, 2 h; outline: as §2
[5] = species: Rattus norvegicus; assay: Radioactivity distribution in testis of normal fischer rat after injection of [18F]fluoro-2-methylpropanoic acid after 5 min.; type: ADME, organism-based; details: in vivo
Outline: (§3)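 Male Fischer 344 rats (200–250 g), fed ad libitum, under intramuscular ketamine:xylazine anesthesia, got ~85 μCi radiotracer in 0.3 mL sterile water by tail-vein catheter. Groups of four were killed at 5, 30, 60 or 120 min. Dissected tissues were weighed and gamma-counted with dose standards. Counts were decay-corrected and given as %ID/g, mean ± standard error. Tissues were compared by one-way ANOVA.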

[6] = species: Rattus norvegicus; assay: Radioactivity distribution in bone of normal fischer rat after injection of [18F]fluoro-2-methylpropanoic acid after 60 min.; type: ADME, organism-based, Bone element; details: in vivo, 1 h; outline: as §2
[7] = species: Rattus norvegicus; assay: Radioactivity distribution in kidney of tumor-bearing fischer rat after injection of [18F]fluoro-2-methylpropanoic acid after 60 min; type: ADME, organism-based; details: in vivo, 1 h
Outline: (§4)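 Male Fischer 344 rats carried intracranial 9L gliosarcoma, stereotactically implanted (4×10^4 cells) and used 17–19 days later. Awake, restrained animals received about 35 μCi tracer in 0.3 mL sterile water via the tail vein and were killed at 5, 60 or 120 min (n = 4–5). Tissues were weighed, gamma-counted, decay-corrected and reported as %ID/g ± standard error.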

[8] = species: Rattus norvegicus; assay: Radioactivity distribution in liver of tumor-bearing fischer rat after injection of [18F]fluoro-2-methylpropanoic acid after 5 min; type: ADME, organism-based; details: in vivo; outline: as §4
[9] = species: Rattus norvegicus; assay: Radioactivity distribution in liver of normal fischer rat after injection of [18F]fluoro-2-methylpropanoic acid after 60 min.; type: ADME, organism-based; details: in vivo, 1 h; outline: as §1
[10] = species: Rattus norvegicus; assay: Radioactivity distribution in testis of normal fischer rat after injection of [18F]fluoro-2-methylpropanoic acid after 30 min.; type: ADME, organism-based; details: in vivo, 0.5 h; outline: as §3
[11] = species: Rattus norvegicus; assay: Radioactivity distribution in pancreas of tumor-bearing fischer rat after injection of [18F]-fluoro-2-methylpropanoic acid after 60 min; type: ADME, organism-based; details: in vivo, 1 h; outline: as §4
[12] = species: Rattus norvegicus; assay: Radioactivity distribution in bone of tumor-bearing fischer rat after injection of [18F]fluoro-2-methylpropanoic acid after 120 min; type: ADME, organism-based, Bone element; details: in vivo, 2 h
Outline: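 Male Fischer 344 rats carried intracranial 9L gliosarcoma, implanted stereotactically (4×10^4 cells) and used 17–19 days later. Awake restrained rats got ~35 μCi of tracer in 0.3 mL sterile water by tail-vein injection and were killed at 5, 60 or 120 min. Tissues were weighed and gamma-counted, and counts were decay-corrected to %ID/g. Results are mean ± standard error; n = 4 at 5 and 120 min, n = 5 at 60 min.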

## CC(N)(C[18F])C(=O)O.Cl (configuration not stated)
[1]
  ID/g: 2.48%
[2]
  ID/g: 0.04%
[3]
  ID/g: 0.05%
[4]
  ID/g: 0.23%
[5]
  ID/g: 0.17%
[6]
  ID/g: 0.19%
[7]
  ID/g: 6.2%
[8]
  ID/g: 0.77%
[9]
  ID/g: 0.5%
[10]
  ID/g: 0.1%
[11]
  ID/g: 2.86%
[12]
  ID/g: 0.16%
